Measured values reported in PubChem BioAssay AID623897 (Broad Institute, 2012).
Several values for one entry are separate records, joined by “and”; a condition that tells them apart may be missing. Identical values can stand only once. Activity calls are given as the source filed them.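 How the source made its calls: active means fitted AC50 at or below twice the top valid tested dose for that sample, with falling signal; inconclusive means flat curve with 30 to 70% inhibition, or poor fit; inactive means the rest.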

tested on: not listed separately; test: growth inhibition of C. albicans CaCi-17, confirmation, retest at dose, dry powder, set 2 (AID 623897); conditions: C. albicans CaCi-17 growth, Alamar Blue fluorescence, 48 h; at 26 µM (top of the series)
In short: (§1)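 Medium: MOPS-buffered RPMI 1640 plus uridine, glucose; schedule: 48 h static growth at 37 °C, then 2 h Alamar Blue; signal: Alamar Blue fluorescence; controls: amphotericin B 10 µM as positive control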

Question: Which activity change, negative = inhibition does the source give for `CCOC(=O)N1C(=O)C2(CCCCC2)N(C(C)C)C1=S` here?
Answer: Its activity change, negative = inhibition is -6.94% (inactive).

Question: For `CCCc1ccc(N2C(=S)N(C(=O)OCC)C(=O)C23CCCCC3)cc1`, which activity change, negative = inhibition is on record?
Answer: The activity change, negative = inhibition was -11.5% (inactive).

Question: With `CC(C)N1C(=S)NC(=O)C12CCCCC2` as the compound, how does the activity change, negative = inhibition read?
Answer: Its activity change, negative = inhibition is -18.9% (inactive).

Question: Which activity change, negative = inhibition does the source give for `Cc1ccc(N2C(=S)NC(=O)C23CCCCC3)cc1` here?
Answer: Its activity change, negative = inhibition is -4.65% (inactive).

Question: For `Cc1ccc(N2C(=O)C(=O)NC2=S)cc1`, which activity change, negative = inhibition is on record?
Answer: The activity change, negative = inhibition was 5.65% (inactive).

Question: With `Cc1ccc(N2C(=S)N(C)C(=O)C23CCCCC3)cc1` as the compound, how does the activity change, negative = inhibition read?
Answer: The activity change, negative = inhibition was -21% (inactive).

Question: With `Cc1ccc(N2C(=S)N(C(=O)Oc3ccccc3)C(=O)C23CCCCC3)cc1` as the compound, how does the activity change, negative = inhibition read?
Answer: Its activity change, negative = inhibition is 1.41% (inactive).

Question: Which activity change, negative = inhibition does the source give for `CCCCN1C(=O)C2(CCCCC2)N(c2ccc(C)cc2)C1=S` here?
Answer: Its activity change, negative = inhibition is -7.78% (inactive).

Question: With `CCCOC(=O)N1C(=O)C2(CCCCC2)N(c2ccc(C)cc2)C1=S` as the compound, how does the activity change, negative = inhibition read?
Answer: Its activity change, negative = inhibition is 17.3% (inactive).

Question: Which activity change, negative = inhibition does the source give for `Cc1ccc(N2C(=S)N(S(C)(=O)=O)C(=O)C23CCCCC3)cc1` here?
Answer: The activity change, negative = inhibition was 3.7% (inactive).

Question: For `O=C1NC(=S)N(Cc2ccccc2)C12CCCCC2`, which activity change, negative = inhibition is on record?
Answer: Its activity change, negative = inhibition is 0.955% (inactive).

Question: With `Cc1ccc(N2C(=O)NC(=O)C23CCCCC3)cc1` as the compound, how does the activity change, negative = inhibition read?
Answer: Its activity change, negative = inhibition is 5.65% (inactive).

Question: With `Cc1ccc(N2C(=O)N(C)C(=O)C23CCCCC3)cc1` as the compound, how does the activity change, negative = inhibition read?
Answer: Its activity change, negative = inhibition is 0.531% (inactive).

Question: Which activity change, negative = inhibition does the source give for `Cc1ccc(N2C(=O)C3(CCCCC3)NC2=S)cc1` here?
Answer: Its activity change, negative = inhibition is 5.29% (inactive).

Question: Which activity change, negative = inhibition does the source give for `Cc1ccc(N2CC(=O)NC2=O)cc1` here?
Answer: The activity change, negative = inhibition was -8.61% (inactive).

Question: Which activity change, negative = inhibition does the source give for `O=C1NC(=S)NC12CCCCC2` here?
Answer: Its activity change, negative = inhibition is 2.58% (inactive).

Question: With `CCOC(=O)N1C(=O)C2(CCCCC2)N(c2ccc(C(C)C)cc2)C1=S` as the compound, how does the activity change, negative = inhibition read?
Answer: The activity change, negative = inhibition was 8.52% (inactive).

Question: With `CCOC(=O)N1C(=O)C2(CCOCC2)N(c2ccc(C)cc2)C1=S` as the compound, how does the activity change, negative = inhibition read?
Answer: Its activity change, negative = inhibition is 0.474% (inactive).

Question: For `CCOC(=O)N1C(=S)N(c2ccc(C)cc2)C2(CCCCC2)C1=NCc1ccccc1`, which activity change, negative = inhibition is on record?
Answer: The activity change, negative = inhibition was 5.9% (inactive).

Question: With `CCOC(=O)N1C(=O)C(C)(C)N(c2ccc(C)cc2)C1=S` as the compound, how does the activity change, negative = inhibition read?
Answer: Its activity change, negative = inhibition is 11.1% (inactive).

Question: For `CCCC(=O)N1C(=O)C2(CCCCC2)N(c2ccc(C)cc2)C1=S`, which activity change, negative = inhibition is on record?
Answer: Its activity change, negative = inhibition is 8.69% (inactive).

Question: For `Cc1ccc(N2C(=S)N(C(=O)OCc3ccccc3)C(=O)C23CCCCC3)cc1`, which activity change, negative = inhibition is on record?
Answer: Its activity change, negative = inhibition is 5.07% (inactive).

Question: Which activity change, negative = inhibition does the source give for `O=C1NC(=S)N(c2ccc(F)cc2)C12CCCCC2` here?
Answer: Its activity change, negative = inhibition is -18.2% (inactive).

Question: For `CCCCN1C(=O)N(c2ccc(C)cc2)C2(CCCCC2)C1=O`, which activity change, negative = inhibition is on record?
Answer: The activity change, negative = inhibition was 9.41% (inactive).

Question: With `CCOC(=O)N1C(=O)C2(CCCCC2)NC1=S` as the compound, how does the activity change, negative = inhibition read?
Answer: The activity change, negative = inhibition was -0.208% (inactive).

Question: Which activity change, negative = inhibition does the source give for `CCOC(=O)N1C(=O)C2(CCCC2)N(c2ccc(C)cc2)C1=S` here?
Answer: Its activity change, negative = inhibition is 1.68% (inactive).

Question: Which activity change, negative = inhibition does the source give for `CCOC(=O)N1C(=O)C2(CCCCC2)N(c2ccc(CC)cc2)C1=S` here?
Answer: Its activity change, negative = inhibition is -31.8% (inactive).

Question: For `Cc1ccc(N2C(=S)N(C(=O)OC(C)C)C(=O)C23CCCCC3)cc1`, which activity change, negative = inhibition is on record?
Answer: Its activity change, negative = inhibition is 7.31% (inactive).

Question: With `Cc1ccc(N2C(=S)NC(=O)C23CCCC3)cc1` as the compound, how does the activity change, negative = inhibition read?
Answer: Its activity change, negative = inhibition is 4.84% (inactive).

Question: For `CCOC(=O)N1C(=S)N(c2ccc(C)cc2)C(=O)C12CCCCC2`, which activity change, negative = inhibition is on record?
Answer: The activity change, negative = inhibition was 3.4% (inactive).

Question: Which activity change, negative = inhibition does the source give for `CCOC(=O)N1C(=S)NC(=O)C12CCCCC2` here?
Answer: The activity change, negative = inhibition was 8.62% (inactive).

Question: For `Cc1ccc(N2C(=S)NC(=O)C2(C)C)cc1`, which activity change, negative = inhibition is on record?
Answer: Its activity change, negative = inhibition is 2.64% (inactive).

Question: Which activity change, negative = inhibition does the source give for `CCOC(=O)N1C(=O)C2(CCC2)N(c2ccc(C)cc2)C1=S` here?
Answer: The activity change, negative = inhibition was 13.1% (inactive).

tested on: C. albicans CaCi-17 growth, Alamar Blue fluorescence, 48 h; test: as above; conditions: not given
In short: as §1

Question: For `Cc1ccc(N2C(=S)N(C)C(=O)C23CCCCC3)cc1`, which AC50 is on record?
Answer: Its AC50 is > 52 µM (inactive).

Question: For `CCOC(=O)N1C(=O)C2(CCCCC2)N(c2ccc(C#N)cc2)C1=S`, which AC50 is on record?
Answer: Its AC50 is 1.76 µM.

Question: For `Cc1ccc(N2C(=S)NC(=O)C23CCC3)cc1`, which AC50 is on record?
Answer: The AC50 was > 52 µM (inactive).

Question: Which AC50 does the source give for `O=C1NC(=S)N(c2ccccc2)C12CCCCC2` here?
Answer: The AC50 was > 52 µM (inactive).

Question: With `CCOC(=O)N1C(=O)C2(CCCCC2)N(c2ccc(-c3ccccc3)cc2)C1=S` as the compound, how does the AC50 read?
Answer: Its AC50 is > 52 µM (inactive).

Question: For `CCOC(=O)N1C(=O)C2(CCCCC2)N(c2ccccc2C)C1=S`, which AC50 is on record?
Answer: The AC50 was 23.9 µM.

Question: For `CCOC(=O)N1C(=O)C2(CCCCC2)N(c2ccc(F)cc2)C1=S`, which AC50 is on record?
Answer: The AC50 was 0.946 µM.

Question: With `CC1/C=C/C=C\C=C\C=C\C=C\C=C\C=C\C(O[C@H]2OC(C)C(O)C(N)C2O)CC2OC(O)(CC(O)CC(O)C(O)CCC(O)CC(O)CC(=O)OC(C)C(C)C1O)CC(O)C2C(=O)O` (some centres not stated) as the compound, how does the AC50 read?
Answer: Its AC50 is 0.0301 µM.

Question: For `CCOC(=O)N1C(=O)C2(CCCCC2)N(c2ccc(Cl)cc2)C1=S`, which AC50 is on record?
Answer: The AC50 was 1.37 µM.

Question: Which AC50 does the source give for `CCOC(=O)N1C(=O)C2(CCCCC2)N(c2ccc(C)cc2)C1=S` here?
Answer: The AC50 was 8.5 µM and 9.7 µM.

Question: With `COC(=O)N1C(=O)C2(CCCCC2)N(c2ccc(C)cc2)C1=S` as the compound, how does the AC50 read?
Answer: The AC50 was 17.1 µM.

Question: For `CCOC(=O)N1C(=O)N(c2ccc(C)cc2)C2(CCCCC2)C1=O`, which AC50 is on record?
Answer: The AC50 was > 52 µM (inactive).

Question: Which AC50 does the source give for `CCOC(=O)N1C(=O)C2(CCCCC2)N(c2ccccc2)C1=S` here?
Answer: Its AC50 is 4.15 µM.

Question: With `CCOC(=O)N1C(=O)C2(CCCCC2)N(c2ccc(C(F)(F)F)cc2)C1=S` as the compound, how does the AC50 read?
Answer: Its AC50 is 16.2 µM.

Question: Which AC50 does the source give for `CCOC(=O)N1C(=O)C2(CCCCC2)N(c2ccc(C(C)(C)C)cc2)C1=S` here?
Answer: The AC50 was > 52 µM (inactive).

Question: With `Cc1ccc(N2CC(=O)NC2=S)cc1` as the compound, how does the AC50 read?
Answer: The AC50 was > 52 µM (inactive).

Question: With `CCOC(=O)N1C(=O)C2(CCCCC2)N(c2cccc(C)c2)C1=S` as the compound, how does the AC50 read?
Answer: The AC50 was 8.16 µM.

Question: For `Cc1ccc(N2C(=S)NC(=O)C23CCOCC3)cc1`, which AC50 is on record?
Answer: Its AC50 is > 52 µM (inactive).

Question: For `CCOC(=O)N1C(=O)C2(CCCCC2)N(Cc2ccccc2)C1=S`, which AC50 is on record?
Answer: The AC50 was 22.8 µM.
